The star is where a group is joined. pNA = O=[N+]([O-])c1ccc(N*)cc1
Columns and labels:
caspase-7 [1] = target: T1, caspase-7 (Homo sapiens, UniProt P55210); test: Crystal structure of caspase-7/LDESD; type: binding; details: crystal structure caspase-7/LDESD, 2.45 Å, PDB 3EDR
T1 sequence (P55210 24-198 limits assumed): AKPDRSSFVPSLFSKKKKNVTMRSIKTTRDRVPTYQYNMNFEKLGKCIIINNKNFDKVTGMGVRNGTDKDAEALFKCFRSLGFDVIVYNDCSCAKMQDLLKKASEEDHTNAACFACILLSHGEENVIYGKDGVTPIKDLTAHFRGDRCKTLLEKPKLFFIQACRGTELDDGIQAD
T1 sequence (P55210 207-303 limits assumed): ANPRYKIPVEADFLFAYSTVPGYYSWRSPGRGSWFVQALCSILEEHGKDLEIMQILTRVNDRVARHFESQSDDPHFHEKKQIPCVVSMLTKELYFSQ

caspase-3 [2] = target: T2, caspase-3 (Homo sapiens, UniProt P42574); test: Crystal structure of caspase-3/LDESD; type: binding; details: crystal structure caspase-3/LDESD, 1.61 Å, PDB 3EDQ
T2 sequence (P42574 29-175 limits assumed): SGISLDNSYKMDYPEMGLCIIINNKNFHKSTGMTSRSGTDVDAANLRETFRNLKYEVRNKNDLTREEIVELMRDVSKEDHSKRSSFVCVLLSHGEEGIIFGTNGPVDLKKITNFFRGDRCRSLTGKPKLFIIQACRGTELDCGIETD
T2 sequence (P42574 176-277 limits assumed): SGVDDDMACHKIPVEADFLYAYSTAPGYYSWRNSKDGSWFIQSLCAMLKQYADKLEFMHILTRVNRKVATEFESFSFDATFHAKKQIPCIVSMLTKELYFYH

caspase-6 = target: T3, caspase-6 (Homo sapiens, UniProt P55212); test: Colorimetric substrate hydrolysis by caspase-6; type: biochemical; details: for kcat/Km: 50 mM HEPES, pH 7.25, 100 mM NaCl, 10% sucrose, 0.1% CHAPS, 405 nm, triplicate; for Relative kcat/Km (relative activity): relative to DEVD = 100%
T3 sequence (P55212 25-179 limits assumed): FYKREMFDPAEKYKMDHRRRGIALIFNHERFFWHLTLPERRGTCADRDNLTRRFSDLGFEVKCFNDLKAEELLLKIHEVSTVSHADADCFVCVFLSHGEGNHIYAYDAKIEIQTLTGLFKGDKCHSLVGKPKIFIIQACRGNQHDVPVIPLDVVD
T3 sequence (P55212 194-293 limits assumed): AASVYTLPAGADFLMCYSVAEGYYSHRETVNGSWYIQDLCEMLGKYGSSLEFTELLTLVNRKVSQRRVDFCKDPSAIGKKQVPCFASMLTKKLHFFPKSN
Summary of the method: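 It was purified by Ni-NTA and S-100 gel filtration and self-processed into active subunits. Assays used 50 mM HEPES pH 7.25, 100 mM NaCl, 10% sucrose, 0.1% CHAPS, with pNA substrates at varied concentrations, A405, in triplicate.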

caspase-8 = caspase-8 (Homo sapiens, UniProt Q14790); test: Colorimetric substrate hydrolysis by caspase-8; type: biochemical; details: relative to DEVD = 100%; caspase-8, pH 7.5
caspase-7 [3] = target: T1, caspase-7; test: Colorimetric substrate hydrolysis by caspase-7; type: biochemical; details: relative to DEVD = 100%; caspase-7, pH 7.5
caspase-3 [4] = target: T2, caspase-3; test: Colorimetric substrate hydrolysis by caspase-3; type: biochemical; details: for Relative kcat/Km (relative activity): relative to DEVD = 100%, caspase-3, pH 7.5

caspase-8, sequence (Q14790 217-374 limits assumed): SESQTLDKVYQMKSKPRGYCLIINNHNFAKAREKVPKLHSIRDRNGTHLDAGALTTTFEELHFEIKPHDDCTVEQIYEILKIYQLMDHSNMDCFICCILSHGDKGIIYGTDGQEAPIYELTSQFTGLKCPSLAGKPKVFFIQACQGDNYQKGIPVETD
caspase-8, sequence (Q14790 385-479 limits assumed): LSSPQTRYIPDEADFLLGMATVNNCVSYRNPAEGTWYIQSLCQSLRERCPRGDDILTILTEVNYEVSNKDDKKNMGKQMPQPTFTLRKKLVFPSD

Ac-LDESD-aldehyde
covalent binding mode (active site cysteine with aldehyde) (caspase-7 [1]): forms a hemithioacetal bond with the aldehyde group of the inhibitor | covalent binding mode (active site cysteine with aldehyde) (caspase-3 [2]): forms a hemithioacetal bond with the aldehyde group of the inhibitor

Ac-LDEVD-pNA
kcat/Km (caspase-6): 0.068±0.01 min^−1μM^−1 | Relative kcat/Km (relative activity) (caspase-6; caspase-6, pH 7.25): 118% | Relative kcat/Km (relative activity) (caspase-8): 20% | Relative kcat/Km (relative activity) (caspase-7 [3]): 56% | increased hydrolysis relative to DEVD (caspase-3 [4]; caspase-3, increase over DEVD): 50% | Relative kcat/Km (relative activity) (caspase-3 [4]): 146%

Ac-QDEVD-pNA
kcat/Km (caspase-6): 0.086±0.01 min^−1μM^−1 | substrate preference, in words (caspase-6; caspase-6, polar P5): preference for polar P5 in QDEVD | Relative kcat/Km (relative activity) (caspase-6; caspase-6, pH 7.25): 148% | Relative kcat/Km (relative activity) (caspase-8): 18% | Relative kcat/Km (relative activity) (caspase-7 [3]): 67% | activity of QDEVD compared with DEVD, in words (caspase-3 [4]; caspase-3): the activity was similar for the tetrapeptide DEVD and the pentapeptide QDEVD | Relative kcat/Km (relative activity) (caspase-3 [4]): 85%

LEHD
kcat/Km (caspase-6): 0.19 min^−1μM^−1 | kcat/Km fold higher than DEVD (caspase-6; LEHD versus DEVD, caspase-6, pH 7.25): 3 fold
